Source: ChEMBL document CHEMBL2439981, “Design, synthesis, and biological evaluation of bone-targeted proteasome inhibitors for multiple myeloma” (Bioorg Med Chem Lett, 2013)

Legend:
Assay type in all cases: functional, cell-based
[1] = test system: RPMI-8226; experiment: Cytotoxicity against human RPMI8226 cells after 48 to 72 hrs by SRB assay
Summary of the method: (§1)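 Cells seeded in triplicate at 3,000 per well in RPMI with 10% fetal bovine serum; drugs added after 24 h at six or more concentrations (1–18 nM in the dose-response figure). Exposure 72 h per methods and figure legend, 48 h per table footnote. Sulforhodamine B colorimetric read-out. IC50 from growth-inhibition curve, mean ±SD of at least 3 independent experiments.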

[2] = (§2) Cytotoxicity against mouse 5TGM1 cells after 48 to 72 hrs by SRB assay; summary of the method: as §1
[3] = test system: 5TGM1; experiment: as §2; summary of the method: as §1

| SMILES | IC50 [1] [nM] | inhibition [1] | IC50 [2] [nM] | inhibition [3] |
| --- | --- | --- | --- | --- |
| CC(C)C[C@H](NC(=O)[C@H](Cc1ccccc1)NC(=O)c1cnccn1)B(O)O [BORTEZOMIB] | 9.5 | Dose-dependent effect | 6.78 | Dose-dependent effect |
| CC(C)C[C@H](NC(=O)[C@H](CC(C)C)NC(=O)[C@H](CC(C)C)NC(=O)OCc1ccc(C(=O)NCCCC(O)(P(=O)(O)O)P(=O)(O)O)cc1)B(O)O | 12.5 | Dose-dependent effect | 4.89 | Dose-dependent effect |
| CC(C)C[C@H](NC(=O)[C@H](Cc1ccccc1)NC(=O)c1cnc(C(=O)NCCCC(O)(P(=O)(O)O)P(=O)(O)O)cn1)B(O)O | 10.2 | Dose-dependent effect | 7.59 | Dose-dependent effect |
| CC(C)C[C@H](NC(=O)[C@H](CC(C)C)NC(=O)[C@H](CC(C)C)NC(=O)OCc1ccccc1)B(O)O | 13.8 | Dose-dependent effect | 9.18 | Dose-dependent effect |
| CC(C)C[C@H](NC(=O)[C@H](Cc1ccc(OCCCC(=O)NCCCC(O)(P(=O)(O)O)P(=O)(O)O)cc1)NC(=O)c1cnccn1)B(O)O | 11.5 | Dose-dependent effect | 9.39 | Dose-dependent effect |
